{"source": "paper PMC3687671", "about": "(British Journal of Pharmacology, 2013)", "key": {"[1]": {"molecular_target": "human CSE (Homo sapiens, UniProt P32929)", "sequence (P32929 whole entry, the tested form may be a part)": "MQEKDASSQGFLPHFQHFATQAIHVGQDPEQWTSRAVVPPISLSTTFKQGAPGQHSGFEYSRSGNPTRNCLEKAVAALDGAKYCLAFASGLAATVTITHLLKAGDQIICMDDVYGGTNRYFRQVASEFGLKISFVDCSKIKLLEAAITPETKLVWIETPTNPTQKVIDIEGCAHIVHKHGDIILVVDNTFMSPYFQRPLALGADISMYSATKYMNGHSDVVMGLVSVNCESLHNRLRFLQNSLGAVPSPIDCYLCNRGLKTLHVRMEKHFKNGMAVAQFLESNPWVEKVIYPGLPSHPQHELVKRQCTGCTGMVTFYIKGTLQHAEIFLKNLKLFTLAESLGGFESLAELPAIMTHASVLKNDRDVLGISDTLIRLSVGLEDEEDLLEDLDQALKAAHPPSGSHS", "assay": "H2S production by purified recombinant GST-CSE", "type": "biochemical", "settings": "for IC50: 10 μM PLP, 1 mM L-cys, inhibitor added 15 min before L-cys, 60 min, 37°C", "outline": "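Human CSE was made as a GST fusion in E. coli BL21(DE3) Codon Plus (0.1 mM IPTG, overnight at 18°C) and GSH-affinity purified. Each 100 μL reaction held 5 μg enzyme, 0.01 mM PLP, 1 mM L-cys and 50 mM sodium phosphate pH 8.2. Test compound was preincubated 15 min before L-cys, then 60 min at 37°C. ZnAc then TCA; methylene blue absorbance at 655 nm read against H2S calibration; n = 9.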"}, "[2]": {"molecular_target": "T1, human CBS (Homo sapiens, UniProt P35520)", "T1 sequence (P35520 1-551)": "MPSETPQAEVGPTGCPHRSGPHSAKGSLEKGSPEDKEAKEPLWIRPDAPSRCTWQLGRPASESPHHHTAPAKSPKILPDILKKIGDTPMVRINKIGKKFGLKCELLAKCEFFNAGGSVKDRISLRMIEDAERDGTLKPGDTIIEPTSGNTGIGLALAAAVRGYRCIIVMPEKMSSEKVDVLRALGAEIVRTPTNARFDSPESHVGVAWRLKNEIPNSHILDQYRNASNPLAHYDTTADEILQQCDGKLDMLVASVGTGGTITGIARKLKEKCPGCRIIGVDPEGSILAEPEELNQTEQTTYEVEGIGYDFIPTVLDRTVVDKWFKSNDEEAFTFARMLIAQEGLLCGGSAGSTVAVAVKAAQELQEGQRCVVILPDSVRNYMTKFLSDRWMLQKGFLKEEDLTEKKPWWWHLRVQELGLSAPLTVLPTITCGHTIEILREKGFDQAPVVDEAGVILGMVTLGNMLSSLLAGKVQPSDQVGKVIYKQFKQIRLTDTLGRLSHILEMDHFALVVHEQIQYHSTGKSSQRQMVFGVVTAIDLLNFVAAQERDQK", "assay": "H2S production by purified recombinant GST-CBS", "type": "biochemical", "outline": "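Human CBS was expressed as an N-terminal GST fusion in E. coli BL21(DE3) Codon Plus (0.3 mM δ-ALA, 0.1 mM IPTG, overnight at 30°C) and purified by GSH affinity. Each 100 μL reaction held 5 μg enzyme, 0.01 mM PLP, 1 mM L-cys, 1 mM homocysteine and 50 mM sodium phosphate pH 8.2. Test compound went in 15 min before substrate, then 60 min at 37°C. Stopped with ZnAc/TCA; methylene blue A655 against H2S standard curve; n = 9.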"}, "[3]": {"system": "rat aortic rings", "assay": "Isolated rat aortic ring assay", "settings": "cumulative concentration-response", "outline": "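Thoracic aortic rings (2–3 mm) from Sprague–Dawley rats (~300 g) were held in oxygenated Krebs–Henseleit at 37°C under 1 g resting tension, with isometric force recorded. Test compound was added 20 min before 1 μM phenylephrine. At the contraction plateau, cumulative L-cys concentration–response curves were run. At least four rings, each from a different rat; mean ± SEM.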"}}, "note": "“Also recorded” adds a separate entry of the source. Like-named read-outs stand apart in the source and are kept apart here."}
{"smiles": "NCCO/C=C/[C@H](N)C(=O)O", "note": "[AVG, aminoethoxyvinylglycine]", "values": [{"measurement": "IC50", "setting": "[1]; CSE, IC50, 5 μg CSE", "result": "1 ± 0.1", "unit": "µM"}, {"measurement": "Effect on CBS activity", "setting": "[2]; up to 1 mM", "result": "Neither PAG nor AVG had any effect on CBS activity; also recorded: failed to reduce CBS activity"}]}
{"smiles": "N[C@@H]1CON=C1O", "note": "[D-Cycloserine, D-cycloserine]", "values": [{"measurement": "CSE H2S production (% of control)", "setting": "[1]; 0.1 mM compound", "result": "83.3 ± 19.2 % of control"}, {"measurement": "Effect on CSE activity", "setting": "[1]; 1 mM", "result": "showed a tendency to reduce CSE activity"}, {"measurement": "CSE H2S production (% of control)", "setting": "[1]; 1 mM compound", "result": "73.3 ± 18.6 % of control"}, {"measurement": "CBS H2S production (% of control)", "setting": "[2]; 0.1 mM compound", "result": "94.2 ± 20.5 % of control"}, {"measurement": "CBS H2S production (% of control)", "setting": "[2]; 1 mM compound", "result": "80.6 ± 21.0 % of control"}]}
{"smiles": "N[C@H](CS)C(=O)O", "note": "[D-cysteine]", "values": [{"measurement": "Relaxation of phenylephrine-contracted aortic rings", "setting": "[3]", "result": "but not D-cysteine, led to a concentration-dependent relaxation"}]}
{"smiles": "CCN(CC)/[N+]([O-])=N/O.CCNCC", "note": "[DEA/NO, diethylamine NONOate]", "values": [{"measurement": "Inhibition of CSE activity", "setting": "[1]; 5 μM", "result": "did not inhibit CSE activity"}, {"measurement": "Maximal inhibition of CSE activity", "setting": "[1]; 250 μM", "result": 75, "unit": "%"}, {"measurement": "Effect on CSE activity", "setting": "[1]; NO donor, concentration-response", "result": "concentration dependently attenuated CSE activity"}, {"measurement": "Effect on CBS activity", "setting": "[2]; NO donor, up to 250 μM", "result": "did not affect CBS activity; also recorded: CBS was resistant"}]}
{"smiles": "NO", "note": "[HA, hydroxylamine]", "values": [{"measurement": "Inhibition of CSE activity", "setting": "[1]; 5 μM", "result": "approximately 60%"}, {"measurement": "Inhibition of CSE activity", "setting": "[1]; 50 μM", "result": "abolished CSE activity"}, {"measurement": "Selectivity towards CSE versus CBS", "setting": "[1]; IC50 CBS / IC50 CSE", "result": 60, "unit": "fold"}, {"measurement": "IC50", "setting": "[1]; read-out: CSE, IC50, 5 μg CSE", "result": "4.83 ± 0.31", "unit": "µM"}, {"measurement": "Inhibition of CBS", "setting": "[2]; 100 μM", "result": "approximately 30%"}]}
{"smiles": "NNC(=O)c1ccncc1", "note": "[Isoniazid, isoniazid]", "values": [{"measurement": "CSE H2S production (% of control)", "setting": "[1]; 0.1 mM compound", "result": "93.3 ± 23.0 % of control"}, {"measurement": "Effect on CSE activity", "setting": "[1]; 1 mM", "result": "showed a tendency to reduce CSE activity"}, {"measurement": "CBS H2S production (% of control)", "setting": "[2]; 0.1 mM compound", "result": "86.4 ± 9.4 % of control"}, {"measurement": "CBS H2S production (% of control)", "setting": "[2]; 1 mM compound", "result": "88.4 ± 2.1 % of control"}]}
{"smiles": "N[C@@H](CS)C(=O)O", "note": "[L-cys, L-cysteine]", "values": [{"measurement": "Relaxation of phenylephrine-contracted aortic rings", "setting": "[3]", "result": "led to a concentration-dependent relaxation"}]}
{"smiles": "C[Se]C[C@H](N)C(=O)O", "note": "[Methylseleno-cysteine, methylselenocysteine]", "values": [{"measurement": "CSE H2S production (% of control)", "setting": "[1]; 0.1 mM compound", "result": "85.5 ± 4.4 % of control"}, {"measurement": "CSE H2S production (% of control)", "setting": "[1]; 1 mM compound", "result": "79.7 ± 4.3 % of control"}, {"measurement": "Effect on CSE activity", "setting": "[1]; 0.1 and 1 mM (Table 2)", "result": "did not inhibit the activity of neither CBS nor CSE"}, {"measurement": "CBS H2S production (% of control)", "setting": "[2]; 0.1 mM compound", "result": "95.5 ± 2.1 % of control"}, {"measurement": "CBS H2S production (% of control)", "setting": "[2]; 1 mM compound", "result": "79.2 ± 5.1 % of control"}, {"measurement": "Effect on CBS activity", "setting": "[2]; 0.1 and 1 mM (Table 2)", "result": "did not inhibit the activity of neither CBS nor CSE"}]}
{"smiles": "C#CCN(C)Cc1ccccc1", "note": "[Pargyline, pargyline]", "values": [{"measurement": "CSE H2S production (% of control)", "setting": "[1]; 0.1 mM compound", "result": "96.7 ± 7.1 % of control"}, {"measurement": "CSE H2S production (% of control)", "setting": "[1]; 1 mM compound", "result": "81.7 ± 12.5 % of control"}, {"measurement": "Effect on CSE activity", "setting": "[1]; 0.1 and 1 mM (Table 2)", "result": "failed to significantly reduce CSE or CBS activity"}, {"measurement": "CBS H2S production (% of control)", "setting": "[2]; 0.1 mM compound", "result": "74.0 ± 12.8 % of control"}, {"measurement": "CBS H2S production (% of control)", "setting": "[2]; 1 mM compound", "result": "90.1 ± 14.3 % of control"}, {"measurement": "Effect on CBS activity", "setting": "[2]; 0.1 and 1 mM (Table 2)", "result": "failed to significantly reduce CSE or CBS activity"}]}
{"smiles": "C#CCOc1ccc(N)cc1C(=O)NCCCC", "note": "[Parsalmide]", "values": [{"measurement": "CSE H2S production (% of control)", "setting": "[1]; 0.1 mM compound", "result": "86.7 ± 17.8 % of control"}, {"measurement": "CSE H2S production (% of control)", "setting": "[1]; 1 mM compound", "result": "76.7 ± 11.3 % of control"}, {"measurement": "Effect on CSE activity", "setting": "[1]; 0.1 and 1 mM (Table 2)", "result": "failed to significantly reduce CSE or CBS activity"}, {"measurement": "CBS H2S production (% of control)", "setting": "[2]; 0.1 mM compound", "result": "88.4 ± 7.4 % of control"}, {"measurement": "CBS H2S production (% of control)", "setting": "[2]; 1 mM compound", "result": "93.8 ± 9.9 % of control"}, {"measurement": "Effect on CBS activity", "setting": "[2]; 0.1 and 1 mM (Table 2)", "result": "failed to significantly reduce CSE or CBS activity"}]}
{"smiles": "N[C@H](C(=O)O)C(F)(F)F", "note": "[Trifluoroalanine, trifluoroalanine]", "values": [{"measurement": "IC50", "setting": "[1]; read-out: CSE, IC50, 5 μg CSE", "result": "289 ± 7", "unit": "µM"}, {"measurement": "Potency on CBS relative to HA", "setting": "[2]", "result": "fourfold"}, {"measurement": "Selectivity for CBS (fold lower IC50 for CBS versus CSE)", "setting": "[2]; IC50 CSE / IC50 CBS", "result": "fourfold"}]}
